By EC50 is commonly meant the concentration needed to bring the measured effect to its halfway point. As usually defined, the Kp is tissue or fluid exposure divided by exposure in the circulation.

This is an account of results in ChEMBL document CHEMBL1772947, “Discovery and optimization of a novel, selective and brain penetrant M1 positive allosteric modulator (PAM): the development of ML169, an MLPCN probe” (Bioorg Med Chem Lett, 2011).

Data set [1] concerns the target T1, Muscarinic acetylcholine receptor M1 (Rattus norvegicus, UniProt P08482).
T1 sequence (P08482 whole entry): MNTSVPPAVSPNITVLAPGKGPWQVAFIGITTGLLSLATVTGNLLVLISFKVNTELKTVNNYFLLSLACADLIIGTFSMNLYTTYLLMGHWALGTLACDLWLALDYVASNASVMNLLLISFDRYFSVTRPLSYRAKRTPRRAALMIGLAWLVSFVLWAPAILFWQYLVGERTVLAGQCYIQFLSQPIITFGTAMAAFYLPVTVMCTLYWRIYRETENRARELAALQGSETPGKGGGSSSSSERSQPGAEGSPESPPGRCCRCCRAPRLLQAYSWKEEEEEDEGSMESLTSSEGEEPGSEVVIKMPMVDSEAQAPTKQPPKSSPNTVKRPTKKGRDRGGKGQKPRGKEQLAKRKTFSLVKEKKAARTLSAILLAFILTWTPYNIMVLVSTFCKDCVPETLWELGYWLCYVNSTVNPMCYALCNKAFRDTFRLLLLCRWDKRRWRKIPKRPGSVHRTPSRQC
Briefly: Allosteric modulation at rat M1 receptor expressed in CHO cells by calcium mobilization assay. It counts as functional, cell-based.

The target in data set [2] is T2, Muscarinic acetylcholine receptor M1 (Rattus norvegicus) (UniProt P08482).
T2 sequence (whole entry): T1 sequence (P08482 whole entry)
In words: Allosteric modulation at rat M1 receptor expressed in CHO cells by calcium mobilization assay relative to acetylcholine. Also noted: concentration or dose not given beside the values. It counts as functional, cell-based.

The nature of data set [3]: Ratio of AUC in brain to plasma in rat at 10 mg/kg, ip after 1 hr. Also noted: dose 10 mg/kg, route intraperitoneal. Conditions: brain and plasma. It counts as ADME, organism-based.
Data set [4] deals with T3, Muscarinic acetylcholine receptor M5 (Homo sapiens) (UniProt P08912).
T3 sequence (whole entry): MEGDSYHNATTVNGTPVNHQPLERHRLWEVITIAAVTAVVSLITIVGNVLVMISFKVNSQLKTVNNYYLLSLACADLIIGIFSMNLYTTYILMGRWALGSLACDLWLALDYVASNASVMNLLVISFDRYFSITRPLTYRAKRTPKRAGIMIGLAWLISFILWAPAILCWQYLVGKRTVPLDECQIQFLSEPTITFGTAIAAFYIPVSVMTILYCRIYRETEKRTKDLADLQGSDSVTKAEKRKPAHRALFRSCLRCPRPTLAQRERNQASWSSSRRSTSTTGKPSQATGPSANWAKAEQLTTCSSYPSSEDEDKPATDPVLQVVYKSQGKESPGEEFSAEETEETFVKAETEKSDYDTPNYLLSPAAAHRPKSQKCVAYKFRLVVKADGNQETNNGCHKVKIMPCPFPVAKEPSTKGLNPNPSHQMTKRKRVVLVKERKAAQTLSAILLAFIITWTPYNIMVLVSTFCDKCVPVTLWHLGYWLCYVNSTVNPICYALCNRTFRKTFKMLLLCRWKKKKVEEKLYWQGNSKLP
Briefly: Orthosteric binding affinity to M5 receptor at 10 uM by radioligand binding assay. In outline: (§1)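 Radioligand binding panel of 68 GPCRs, ion channels and transporters (Lead Profile screen, run externally), compound tested at 10 μM; read-out as percent activity at each target.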

In data set [5] the target is T4, Muscarinic acetylcholine receptor M4 (Homo sapiens) (UniProt P08173).
T4 sequence (whole entry): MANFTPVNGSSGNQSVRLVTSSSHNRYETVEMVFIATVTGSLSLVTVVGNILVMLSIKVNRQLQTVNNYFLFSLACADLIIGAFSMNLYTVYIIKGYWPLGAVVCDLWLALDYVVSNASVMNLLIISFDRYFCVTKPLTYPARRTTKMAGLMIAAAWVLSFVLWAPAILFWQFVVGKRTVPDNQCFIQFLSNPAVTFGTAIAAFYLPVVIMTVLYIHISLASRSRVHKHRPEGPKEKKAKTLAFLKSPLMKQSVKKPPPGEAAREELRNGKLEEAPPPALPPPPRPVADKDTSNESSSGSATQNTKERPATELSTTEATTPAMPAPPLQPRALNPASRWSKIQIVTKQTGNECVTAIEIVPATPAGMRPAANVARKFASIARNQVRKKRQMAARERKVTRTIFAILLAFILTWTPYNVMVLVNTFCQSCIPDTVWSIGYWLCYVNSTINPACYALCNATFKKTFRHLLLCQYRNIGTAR
Briefly: Orthosteric binding affinity to M4 receptor at 10 uM by radioligand binding assay. The procedure, abridged: as §1

Data set [6] addresses T5, Muscarinic acetylcholine receptor M3 (Homo sapiens, UniProt P20309). Briefly: Orthosteric binding affinity to M3 receptor at 10 uM by radioligand binding assay. In outline: as §1
Target sequence in this assay (P20309 whole entry, looked up): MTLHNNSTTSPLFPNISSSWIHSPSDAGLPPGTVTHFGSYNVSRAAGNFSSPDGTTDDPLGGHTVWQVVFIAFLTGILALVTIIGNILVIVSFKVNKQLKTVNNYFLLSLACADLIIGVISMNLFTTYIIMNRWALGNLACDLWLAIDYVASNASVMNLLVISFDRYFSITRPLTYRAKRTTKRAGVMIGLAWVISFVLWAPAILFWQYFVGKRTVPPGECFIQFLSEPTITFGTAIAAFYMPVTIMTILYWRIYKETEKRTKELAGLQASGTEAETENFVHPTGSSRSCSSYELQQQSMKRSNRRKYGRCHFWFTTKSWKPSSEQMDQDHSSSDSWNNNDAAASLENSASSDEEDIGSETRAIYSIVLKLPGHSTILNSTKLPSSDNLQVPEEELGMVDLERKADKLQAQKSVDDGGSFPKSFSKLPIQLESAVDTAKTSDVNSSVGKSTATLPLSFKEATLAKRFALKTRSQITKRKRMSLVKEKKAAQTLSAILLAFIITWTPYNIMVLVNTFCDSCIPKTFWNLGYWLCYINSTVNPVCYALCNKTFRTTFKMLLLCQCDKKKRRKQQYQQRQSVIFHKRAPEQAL
Data set [7] addresses T6, Muscarinic acetylcholine receptor M2 (Homo sapiens) (UniProt P08172).
T6 sequence (whole entry): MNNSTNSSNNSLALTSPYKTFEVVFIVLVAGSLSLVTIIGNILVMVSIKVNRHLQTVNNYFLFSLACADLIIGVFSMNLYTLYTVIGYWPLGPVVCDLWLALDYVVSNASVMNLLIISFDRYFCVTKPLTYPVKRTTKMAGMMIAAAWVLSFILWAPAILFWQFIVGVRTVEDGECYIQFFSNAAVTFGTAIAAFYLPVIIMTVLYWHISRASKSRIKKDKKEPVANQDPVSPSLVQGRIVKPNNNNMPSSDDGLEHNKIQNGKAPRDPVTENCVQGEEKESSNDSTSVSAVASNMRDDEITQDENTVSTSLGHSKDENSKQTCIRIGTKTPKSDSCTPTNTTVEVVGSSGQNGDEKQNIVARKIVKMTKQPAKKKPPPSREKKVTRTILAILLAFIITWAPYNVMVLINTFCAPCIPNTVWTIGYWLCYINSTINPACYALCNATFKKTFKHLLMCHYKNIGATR
Briefly: Orthosteric binding affinity to M2 receptor at 10 uM by radioligand binding assay. The procedure, abridged: as §1

Data set [8] addresses T2, Muscarinic acetylcholine receptor M1 (Rattus norvegicus). Briefly: Orthosteric binding affinity to rat M1 receptor at 10 uM by radioligand binding assay. The procedure, abridged:
as §1

The nature of data set [9]: Binding affinity to Sodium channel site 2 at 10 uM by radioligand binding assay. In outline:
as §1

Data set [10] has as its target Sodium-dependent dopamine transporter (Homo sapiens) (UniProt Q01959). Briefly: Binding affinity to DAT at 10 uM by radioligand binding assay. The procedure, abridged: as §1
Data set [11] has as its target T2, Muscarinic acetylcholine receptor M1 (Rattus norvegicus). Briefly: Agonist activity at rat M1 receptor expressed in CHO cells assessed as leftward shift in Ach response at 30 uM by calcium mobilization assay. It counts as functional, cell-based.
For data set [12], the target named is T7, Muscarinic acetylcholine receptor M2 (Homo sapiens, UniProt P08172).
T7 sequence (P08172 whole entry): T6 sequence (whole entry)
Briefly: Agonist activity at M2 receptor. Type of data set: functional.

For data set [13], the target named is T5, Muscarinic acetylcholine receptor M3. Briefly: Agonist activity at M3 receptor. Type of data set: functional.
Target sequence in this assay (P20309 whole entry): as the sequence (P20309 whole entry, looked up) above
The target of data set [14] is T8, Muscarinic acetylcholine receptor M4 (Homo sapiens, UniProt P08173).
T8 sequence (P08173 whole entry): T4 sequence (whole entry)
Briefly: Agonist activity at M4 receptor. Type of data set: functional.

Data set [15] has as its target T9, Muscarinic acetylcholine receptor M5 (Homo sapiens, UniProt P08912).
T9 sequence (P08912 whole entry): T3 sequence (whole entry)
In words: Agonist activity at M5 receptor. It counts as functional.

Calls of active or inactive are those of the source. The calls are words filed in the database; no cut-off is given here.

Sequence of Sodium-dependent dopamine transporter (Homo sapiens) (Q01959 whole entry): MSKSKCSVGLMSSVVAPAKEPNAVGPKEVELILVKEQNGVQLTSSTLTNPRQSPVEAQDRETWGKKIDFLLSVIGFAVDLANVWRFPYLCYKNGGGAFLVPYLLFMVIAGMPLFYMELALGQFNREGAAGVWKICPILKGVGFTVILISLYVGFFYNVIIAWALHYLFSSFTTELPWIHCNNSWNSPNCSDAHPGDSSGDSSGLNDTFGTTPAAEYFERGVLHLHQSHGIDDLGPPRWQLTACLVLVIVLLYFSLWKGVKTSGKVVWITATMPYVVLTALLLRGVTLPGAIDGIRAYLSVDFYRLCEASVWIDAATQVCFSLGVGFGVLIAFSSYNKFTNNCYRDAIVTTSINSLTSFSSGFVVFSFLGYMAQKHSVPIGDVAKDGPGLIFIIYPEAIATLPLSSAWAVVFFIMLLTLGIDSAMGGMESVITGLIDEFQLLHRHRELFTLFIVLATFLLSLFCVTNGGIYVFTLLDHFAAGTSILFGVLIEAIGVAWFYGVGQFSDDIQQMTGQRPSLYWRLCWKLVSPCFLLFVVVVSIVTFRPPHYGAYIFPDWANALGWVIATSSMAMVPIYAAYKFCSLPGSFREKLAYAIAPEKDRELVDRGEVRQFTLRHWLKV

In the case of `CCC(C)n1cc(-c2cccc(Cn3cc(S(=O)(=O)CC(=O)Nc4cc(C)on4)c4ccccc43)c2)cn1` (configuration not stated), the EC50 in [1] was more than 10 µM.

For `Cc1cc(NC(=O)CS(=O)(=O)c2cn(Cc3cccc(Cl)c3F)c3ccccc23)no1`, the Activity in data set [2] was 56%. In the case of `Cc1cc(NC(=O)CS(=O)(=O)c2cn(Cc3ccccc3F)c3ccccc23)no1`, in [1], the EC50 is more than 10 µM. In the case of `Cc1cc(NC(=O)CS(=O)(=O)c2cn(Cc3cccc(-c4cnn(C)c4)c3)c3ccccc23)no1`, the EC50 in data set [1] was 3.21 µM. In addition, the Activity in data set [2] was found to be 102%.

As to `Cc1cc(NC(=O)CS(=O)(=O)c2cn(Cc3ccc(F)c(Cl)c3)c3ccccc23)no1`, in data set [1], the concentration giving a half-maximal response (EC50) was more than 10 µM. Consider `Cc1cc(NC(=O)CS(=O)(=O)c2cn(Cc3cc(Br)ccc3F)c3ccccc23)no1`, for which the Kp at 1 h in data set [3] was found to be 0.32. For the same compound, the outcome in [4], in data set [5], in data set [6], in data set [7] and in data set [8] was inactive. Also, the values for the Activity in [9], in [10] and in data set [2] were 83%, 83% and 84%, respectively. Besides, the fold change (FC) in data set [11] came out at 49. Take `Cc1cc(NC(=O)CS(=O)(=O)c2cn(Cc3cccc(-c4ccccc4)c3)c3ccccc23)no1`: the EC50 in data set [1] was more than 10 µM. As to `Cn1cc(-c2ccc(CN3C(=O)C(=O)c4ccccc43)c(F)c2)cn1`, the Kp at 1 h in [3] came out at 0.1. With `Cc1cc(NC(=O)CS(=O)(=O)c2cn(Cc3cccc(-c4cn[nH]c4)c3)c3cc(F)cc(F)c23)no1`, the fold change (FC) in [11] came out at 98. In addition, the Activity in data set [2] is 102%.

As to `Cc1cc(NC(=O)CS(=O)(=O)c2cn(Cc3cccc(-c4cn[nH]c4)c3)c3ccccc23)no1`, the Activity in data set [2] is 90%. For the compound `Cc1cc(NC(=O)CS(=O)(=O)c2cn(Cc3cccc(Br)c3)c3ccccc23)no1`, the Activity in data set [2] was found to be 91%. Take `Cc1cc(NC(=O)CS(=O)(=O)c2cn(Cc3ccc(C(F)(F)F)cc3)c3ccccc23)no1`: the 50% effective concentration (EC50) in data set [1] is more than 10 µM.

Regarding `Cc1cc(NC(=O)CS(=O)(=O)c2cn(Cc3cccc(-c4cn[nH]c4)c3F)c3ccccc23)no1`, the EC50 in data set [1] turned out to be 4.4 µM. Further, in [2], the Activity came out at 103%. `Cc1cc(NC(=O)CS(=O)(=O)c2cn(Cc3cccc(-c4ccc(N5CCNCC5)nc4)c3)c3ccccc23)no1`: the EC50 in data set [1] was more than 10 µM. `Cc1cc(NC(=O)CS(=O)(=O)c2cn(Cc3cccc(-c4ccc(Cl)nc4)c3)c3ccccc23)no1`: the concentration for a half-maximal effect (EC50) in data set [1] was more than 10 µM. As for `Cc1cc(NC(=O)CS(=O)(=O)c2cn(Cc3ccc(Cl)cc3)c3ccccc23)no1`, the EC50 in data set [1] was more than 10 µM. Regarding `Cc1cc(NC(=O)CS(=O)(=O)c2cn(Cc3cccc(Cl)c3)c3ccccc23)no1`, the Activity in data set [2] is 96%. Consider `Cc1cc(NC(=O)CS(=O)(=O)c2cn(Cc3cccc(C#N)c3)c3ccccc23)no1`, for which, in [1], the EC50 is more than 10 µM. For `COc1cccc(Cn2cc(S(=O)(=O)CC(=O)Nc3cc(C)on3)c3ccccc32)c1`, the Activity in [2] turned out to be 79%. On to `Cc1cc(NC(=O)CS(=O)(=O)c2cn(Cc3cccc(Br)c3)c3cc(F)cc(F)c23)no1`, for which, in data set [2], the Activity was determined as 103%. Turning to `Cc1cc(NC(=O)CS(=O)(=O)c2cn(Cc3ccc(F)cc3F)c3ccccc23)no1`, the EC50 in [1] was more than 10 µM. As to `Cc1cc(NC(=O)CS(=O)(=O)c2cn(Cc3cccc(Br)c3F)c3ccccc23)no1`, the EC50 in [1] is more than 10 µM.

In the case of `Cc1cc(NC(=O)CS(=O)(=O)c2cn(Cc3ccc(Cl)c(Cl)c3)c3ccccc23)no1`, in data set [1], the EC50 was more than 10 µM. In the case of `COc1ccc(Cn2cc(S(=O)(=O)CC(=O)Nc3cc(C)on3)c3ccccc32)cc1`, the concentration for a half-maximal effect (EC50) in data set [1] was more than 10 µM. As to `Cc1cc(NC(=O)CS(=O)(=O)c2cn(Cc3ccccc3Cl)c3ccccc23)no1`, the EC50 in data set [1] was 9.71 µM; in data set [12], more than 30 µM; in [13], more than 30 µM; in data set [14], more than 30 µM; in data set [15], more than 30 µM. With `Cc1cc(NC(=O)CS(=O)(=O)c2cn(Cc3cccc(-c4ccc(N5CCCC5)nc4)c3)c3ccccc23)no1`, the EC50 in data set [1] was more than 10 µM. On the same count and under the same terms, as for `COc1ccccc1Cn1cc(S(=O)(=O)CC(=O)Nc2cc(C)on2)c2ccccc21`, the figure is more than 10 µM; as for `Cc1cc(NC(=O)CS(=O)(=O)c2cn(Cc3ccc(F)c(Br)c3)c3ccccc23)no1`, more than 10 µM; as for `Cc1cc(NC(=O)CS(=O)(=O)c2cn(Cc3cccc(C(F)(F)F)c3)c3ccccc23)no1`, more than 10 µM. `Cc1cc(NC(=O)CS(=O)(=O)c2cn(Cc3cc(Br)cc(Br)c3)c3ccccc23)no1`: the EC50 in data set [1] is more than 10 µM. As for `Cc1cc(NC(=O)CS(=O)(=O)c2cn(Cc3ccc(F)c(-c4cn[nH]c4)c3)c3ccccc23)no1`, in [1], the EC50 was more than 10 µM.

With `Cc1cc(NC(=O)CS(=O)(=O)c2cn(Cc3cccc(-c4ccc(N5CCOCC5)nc4)c3)c3ccccc23)no1`, in [1], the EC50 was more than 10 µM. `Cc1cc(NC(=O)CS(=O)(=O)c2cn(Cc3ccc(OC(F)(F)F)cc3)c3ccccc23)no1`: the EC50 in [1] was more than 10 µM.

Turning to `Cc1cc(NC(=O)CS(=O)(=O)c2cn(Cc3ccc(F)cc3Br)c3ccccc23)no1`, the EC50 in [1] is more than 10 µM. Turning to `Cc1cc(NC(=O)CS(=O)(=O)c2cn(Cc3cc(-c4cn[nH]c4)ccc3F)c3ccccc23)no1`, the EC50 in [1] was 3.07 µM. Besides, the Activity in data set [2] was found to be 96%.
